The source made the active and inactive calls. The calls are words filed in the database; no cut-off is given here.
Key:
[1] = organism: Homo sapiens; experiment: Selectivity ratio of ki for human TSPO A147T mutant expressed in HEK293 cell membranes to ki for human TSPO expressed in HEK293 cell membranes; format: cell-based
Procedure, shortened: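 Membranes from stably transfected HEK293 cells (PBS/0.04% EDTA detachment, homogenised in Tris-HCl, washed by 48000 g spins), 20 µg protein/well for WT or 10 µg/well for A147T, incubated with 10 nM [3H]PK 11195 and competitor at log-spaced 3.1 nM–10 µM, 90 min, 4 °C.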

[2] = biological target: T1, Translocator protein (Homo sapiens, UniProt P30536); experiment: Binding affinity to wild-type human TSPO expressed in HEK293 cells assessed as inhibition of cell viability at 100 uM incubated for 48 hrs by CellTiter Blue assay relative to control; format: cell-based
T1 sequence (P30536 whole entry): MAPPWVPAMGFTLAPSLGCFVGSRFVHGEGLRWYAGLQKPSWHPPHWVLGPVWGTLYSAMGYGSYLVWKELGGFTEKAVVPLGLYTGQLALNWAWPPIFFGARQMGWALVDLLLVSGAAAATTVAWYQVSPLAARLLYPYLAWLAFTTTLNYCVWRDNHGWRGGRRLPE
Procedure, shortened: (§1)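 Stably transfected WT or A147T TSPO HEK293 cells, 8.75 x 10^3/well on poly-L-lysine (100 µg/mL) plates for 24 h, then 100 µM ligand for 48 h. CellTiter Blue (resazurin) added for 4 h at 37 °C; fluorescence 530 ex/590 em; normalised to vehicle-treated cells; three independent experiments; two-way ANOVA with Dunnett's test.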

[3] = test system: Translocator protein (Homo sapiens), P30536 [UNDEFINED MUTATION]; experiment: Binding affinity to human TSPO A147T mutant expressed in HEK293 cells assessed as inhibition of cell viability at 100 uM incubated for 48 hrs by CellTiter Blue assay relative to control; format: cell-based; procedure, shortened: as §1
Chain of Translocator protein (Homo sapiens), P30536 [UNDEFINED MUTATION] (P30536 whole entry, looked up, stated change not applied): as the sequence (P30536 whole entry) above

[4] = biological target: T1, Translocator protein; experiment: Displacement of [3H]PK11195 from wild-type human TSPO expressed in HEK293 cell membranes after 90 mins by scintillation counting method
[5] = biological target: T1, Translocator protein; experiment: Binding affinity to wild-type human TSPO expressed in HEK293 cells assessed as inhibition of cell proliferation at 100 uM incubated for 48 hrs by Brdu incorporation-based ELISA relative to control
Procedure, shortened: (§2)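 Stably transfected WT or A147T TSPO HEK293 cells, 8.75 x 10^3/well on poly-L-lysine-coated plates for 24 h, then 100 µM ligand for 48 h. BrdU added 4 h at 37 °C, BrdU incorporation ELISA stopped with 1 M sulfuric acid, absorbance 450 nm; normalised to vehicle-treated controls; n ≥ 3; two-way ANOVA with Dunnett's test.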

[6] = test system: Translocator protein (Homo sapiens), P30536 [UNDEFINED MUTATION]; experiment: Binding affinity to human TSPO A147T mutant expressed in HEK293 cells assessed as inhibition of cell proliferation at 100 uM incubated for 48 hrs by Brdu incorporation-based ELISA relative to control; procedure, shortened: as §2
[7] = test system: Translocator protein (Homo sapiens), P30536 [UNDEFINED MUTATION]; experiment: Positive allosteric modulation of human TSPO A147T mutant expressed in HEK293 cells assessed as potentiation of PK11195-induced reduction in cell proliferation at 100 uM after 48 hrs by Brdu incorporation-based ELISA
Procedure, shortened: (§3)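 WT or A147T TSPO HEK293 cells (8.75 x 10^3/well, poly-L-lysine plates, 24 h) co-treated with 100 µM PK 11195 plus 100 µM ligand for 48 h; proliferation by BrdU ELISA (4 h BrdU labelling, 450 nm read); compared with PK 11195 alone; n ≥ 3; two-way ANOVA with Dunnett's test.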

[8] = biological target: T1, Translocator protein; experiment: Positive allosteric modulation of wild-type human TSPO expressed in HEK293 cells assessed as potentiation of PK11195-induced reduction in cell proliferation at 100 uM after 48 hrs by Brdu incorporation-based ELISA; procedure, shortened: as §3
[9] = organism: Homo sapiens; experiment: Selectivity ratio of ki for human TSPO A147T mutant expressed in HEK293 cells to ki for human TSPO expressed in HEK293 cells; format: cell-based
[10] = test system: Translocator protein (Homo sapiens), P30536 [UNDEFINED MUTATION]; experiment: Potency index, ratio of PK11195 Ki to compound Ki for human TSPO A147T mutant expressed in HEK293 cell membranes; format: cell-based
[11] = biological target: T1, Translocator protein; experiment: Potency index, ratio of PK11195 Ki to compound Ki for wild-type human TSPO expressed in HEK293 cell membranes; format: cell-based
[12] = biological target: Translocator protein (Rattus norvegicus) (UniProt P16257); experiment: Binding affinity to TSPO in rat C6 glioma cells assessed as steroidogenic activity by measuring increase in pregnenolone level after 2 hrs by ELISA; format: cell-based
Chain of Translocator protein (Rattus norvegicus) (P16257 whole entry, looked up): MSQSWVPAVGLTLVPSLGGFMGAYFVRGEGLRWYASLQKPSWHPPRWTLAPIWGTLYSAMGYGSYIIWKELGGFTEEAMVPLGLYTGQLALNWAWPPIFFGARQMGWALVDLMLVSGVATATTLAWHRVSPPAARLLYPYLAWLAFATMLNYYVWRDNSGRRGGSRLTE
Procedure, shortened: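 C6 glioma cells plated at 1 x 10^5/well, after 24 h washed twice with ELISA buffer (HEPES-NaOH pH 7.4, 0.1% BSA, glucose, salts), then ligand 100 µM for 2 h in buffer containing trilostane 25 µM and SU10603 10 µM; vehicle 0.1% DMSO. Buffer collected, spun 1500 g, pregnenolone quantified by ELISA; n ≥ 3; one-way ANOVA with Dunnett's test.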

[13] = biological target: T1, Translocator protein; experiment: Displacement of [3H]PK11195 from human TSPO A147T mutant expressed in HEK293 cells after 90 mins by scintillation counting method; format: cell-based
[14] = biological target: T1, Translocator protein; experiment: Displacement of [3H]PK11195 from wild-type human TSPO expressed in HEK293 cells after 90 mins by scintillation counting method; format: cell-based

SMILES: COc1cccc(CN(C)C(=O)Cn2c3ccccc3c3cc(-c4ccccc4Cl)ccc32)c1
- Ratio Ki [1]: 0.9
- inhibition [2]: inactive
- inhibition [3]: inactive
- Ki [4]: 231 nM

SMILES: COc1cccc(CN(C)C(=O)Cn2c3ccccc3c3cc(-c4ccccc4)ccc32)c1
- inhibition [5]: inactive
- Ratio Ki [1]: 0.9
- inhibition [6]: inactive
- inhibition [2]: inactive
- inhibition [3]: inactive
- Activity [7]: Active
- Activity [8]: Active
- Ki [4]: 231 nM

SMILES: CCN(Cc1cccc(NC(C)=O)c1)C(=O)Cn1c2ccccc2c2ccccc21
- Ki [4]: > 10000 nM

SMILES: CCN(Cc1cccc(OC)c1)C(=O)Cn1c2ccccc2c2cc(-c3ccc(OC)cc3)ccc21
- Ratio Ki [1]: 0.8
- Ki [4]: 447 nM

SMILES: CCN(CC)C(=O)Cn1c2ccccc2c2ccccc21
- Ratio Ki [1]: 5.9

SMILES: CCN(Cc1cccc(F)c1)C(=O)Cn1c2ccccc2c2ccccc21
- Ratio Ki [1]: > 17.8
- Ki [4]: 563 nM

SMILES: CCN(Cc1cccc(OC)c1)C(=O)Cn1c2ccccc2c2cc(-c3ccccc3)ccc21
- inhibition [5]: inactive
- Ratio Ki [1]: 1.1
- inhibition [6]: Active
- inhibition [2]: inactive
- inhibition [3]: inactive
- Ki [4]: 385 nM

SMILES: CN(Cc1ccccc1)C(=O)Cn1c2ccccc2c2ccccc21
- inhibition [5]: inactive
- Ratio Ki [1]: 2.5
- inhibition [6]: inactive
- inhibition [2]: inactive
- inhibition [3]: inactive
- Ki [4]: 53 nM

SMILES: COc1cccc(CN(C)C(=O)Cn2c3ccccc3c3cc(-c4ccc(Cl)cc4)ccc32)c1
- Ratio Ki [1]: 0.5
- Ki [4]: 3550 nM

SMILES: O=C(Cn1c2ccccc2c2ccccc21)NCc1ccccc1
- Ki [4]: > 10000 nM

SMILES: CCN(Cc1ccncc1)C(=O)Cn1c2ccccc2c2ccccc21
- Ki [4]: > 10000 nM

SMILES: COc1cccc(CN(C)C(=O)Cn2c3ccccc3c3cc(Br)ccc32)c1
- Ki [4]: > 10000 nM

SMILES: CCN(Cc1cccc(C(F)(F)F)c1)C(=O)Cn1c2ccccc2c2ccccc21
- Ki [4]: > 10000 nM

SMILES: CCN(Cc1ccccc1C(F)(F)F)C(=O)Cn1c2ccccc2c2ccccc21
- Ki [4]: > 10000 nM

SMILES: CCN(Cc1ccccc1F)C(=O)Cn1c2ccccc2c2ccccc21
- Ratio Ki [1]: 17
- Ki [4]: 184 nM

SMILES: CCN(Cc1ccc(OC)cc1)C(=O)Cn1c2ccccc2c2ccccc21
- Ratio Ki [1]: > 2.1
- Ki [4]: 4740 nM

SMILES: CCN(Cc1ccccc1OC)C(=O)Cn1c2ccccc2c2ccccc21
- Ratio Ki [1]: 1
- Ki [4]: 1530 nM

SMILES: CCN(Cc1ccccn1)C(=O)Cn1c2ccccc2c2ccccc21
- Ki [4]: > 10000 nM

SMILES: CCN(Cc1ccc(F)cc1)C(=O)Cn1c2ccccc2c2ccccc21
- Ratio Ki [1]: > 14.4
- Ki [4]: 694 nM

SMILES: CCN(Cc1ccccc1NC(C)=O)C(=O)Cn1c2ccccc2c2ccccc21
- Ratio Ki [1]: > 41.2
- Ki [4]: 243 nM

SMILES: COc1cccc(CN(C)C(=O)Cn2c3ccccc3c3cc(-c4cccc(Cl)c4)ccc32)c1
- Ratio Ki [1]: 3.2
- Ki [4]: 201 nM

SMILES: CCN(Cc1cccnc1)C(=O)Cn1c2ccccc2c2ccccc21
- Ki [4]: > 10000 nM

SMILES: CN(C)C(=O)Cn1c2ccccc2c2ccccc21
- Ki [4]: > 10000 nM

SMILES: CCN(Cc1ccc(C(F)(F)F)cc1)C(=O)Cn1c2ccccc2c2ccccc21
- Ki [4]: > 10000 nM

SMILES: COc1ccc(-c2ccc3c(c2)c2ccccc2n3CC(=O)N(C)Cc2cccc(OC)c2)cc1
- inhibition [5]: inactive
- Ratio Ki [1]: 3.8
- inhibition [6]: inactive
- inhibition [2]: inactive
- inhibition [3]: inactive
- Ratio Ki [9]: 7.3
- Ratio Ki [10]: 1.1
- Ratio Ki [11]: 3.4
- Activity [12]: inactive
- Ki [13]: 23.2 nM
- Ki [14]: 3.2 nM
- Ki [4]: 6.6 nM

SMILES: CCN(Cc1ccccc1)C(=O)Cn1c2ccccc2c2ccccc21
- inhibition [5]: inactive
- Ratio Ki [1]: 4.5
- inhibition [6]: inactive
- inhibition [2]: inactive
- inhibition [3]: inactive
- Ki [4]: 70 nM

SMILES: CC[C@@H](C)N(C)C(=O)c1cc2ccccc2c(-c2ccccc2Cl)n1
- inhibition [5]: 83%
- inhibition [6]: 81%
- inhibition [2]: 65%
- inhibition [3]: 68%
- Activity [12]: Active

SMILES: CCN(Cc1ccc(NC(C)=O)cc1)C(=O)Cn1c2ccccc2c2ccccc21
- Ki [4]: > 10000 nM

SMILES: CCN(Cc1cccc(OC)c1)C(=O)Cn1c2ccccc2c2cc(Br)ccc21
- inhibition [5]: inactive
- Ratio Ki [1]: 1
- inhibition [6]: inactive
- inhibition [2]: inactive
- inhibition [3]: inactive
- Ki [4]: 469 nM

SMILES: CCN(Cc1cccc(OC)c1)C(=O)Cn1c2ccccc2c2ccccc21
- inhibition [5]: inactive
- Ratio Ki [1]: 1
- inhibition [6]: inactive
- inhibition [2]: inactive
- inhibition [3]: inactive
- Ratio Ki [9]: 1.2
- Activity [12]: inactive
- Ki [13]: 277 nM
- Ki [14]: 217 nM
- Ki [4]: 96.1 nM
